Measurements from different studies.
Lines come from different studies, so protocols differ. Converted amounts (≈) assume the structure as drawn.
Read-out: microbial growth

Structure (SMILES) | organism | assay | test system | conditions | MIC
COCCNc1ccc(-c2nc(-c3ccc(Oc4ccccc4)cc3)no2)cc1 | Enterococcus faecium | broth dilution |  | 24 h | > 32 µg/mL
CO[C@@H](C(N)=O)[C@H](NC(=O)c1ccc(NC(=O)c2ccc(C#N)cc2)cc1)C(=O)Nc1ccc(C(=O)Nc2ccc(C(=O)Nc3ccc(C(=O)O)cc3)c(O)c2OC(C)C)cc1 | Citrobacter freundii |  | DSM30039 |  | ≤ 0.03 µg/mL
O=C(O)CCc1ccccc1Oc1ccc(-c2noc(-c3ccc(O)cc3)n2)cc1 | Enterococcus faecium | broth dilution |  | 24 h | > 32 µg/mL
CC(C)Nc1cccc(-n2c(/C=C/c3ccc(C#N)cc3)nc3ccccc3c2=O)c1 | Enterococcus faecium | broth dilution | NCTC7171 |  | > 128 µg/mL
C/C(=C\c1ccc(O)cc1)C(=O)Nc1ccc(C(=O)N[C@@H](CC(N)=O)C(=O)Nc2ccc(C(=O)Nc3ccc(C(=O)Nc4ccc(C(=O)O)cc4)c(O)c3OC(C)C)cc2)cc1 | Citrobacter freundii |  | DSM30039 |  | 0.125 µg/mL (≈ 0.148 µM)
O=C(O)c1cccc(-n2c(/C=C/c3ccc(Cl)cc3)nc3ccncc3c2=O)c1 | Enterococcus faecium | broth dilution | NCTC7171 |  | > 128 µg/mL
O=C(O)COc1cccc(Oc2ccc(-c3noc(-c4ccc(O)cc4)n3)cc2)c1 | Enterococcus faecium | broth dilution |  | 24 h | > 32 µg/mL
CC(C)Oc1c(NC(=O)c2ccc(NC(=O)c3ccc(NC(=O)[C@H](CC(N)=O)NC(=O)c4ccc(NC(=O)c5ccc(C#N)s5)cc4)cc3)c(OC(C)C)c2O)ccc(C(=O)O)c1O | Citrobacter freundii |  | DSM30039 |  | 0.5 µg/mL (≈ 0.561 µM)
O=C(O)c1cn(C2CC2)c2cc(N3CCNCC3)c(F)cc2c1=O | Mycobacterium intracellulare | resazurin | ATCC23068 |  | 1 µg/mL (≈ 3.02 µM)
NC(=O)c1cccc(-n2c(/C=C/c3ccc(F)cc3)nc3ccccc3c2=O)c1 | Enterococcus faecium | broth dilution | NCTC7171 |  | > 128 µg/mL
O=[N+]([O-])c1ccc(-c2nc(-c3ccc(Oc4ccccc4)cc3)no2)cc1 | Enterococcus faecium | broth dilution |  | 24 h | > 32 µg/mL
CC(=O)Oc1cccc(-n2c(/C=C/c3ccc([N+](=O)[O-])cc3)nc3ccccc3c2=O)c1 | Enterococcus faecium | broth dilution | NCTC7171 |  | 64 µg/mL (≈ 150 µM)
C/C(=C\c1ccc(C#N)cc1)C(=O)Nc1ccc(C(=O)N[C@@H](CC(N)=O)C(=O)Nc2ccc(C(=O)Nc3ccc(C(=O)Nc4ccc(C(=O)O)cc4)c(O)c3OC(C)C)cc2)cc1 | Citrobacter freundii |  | DSM30039 |  | 0.06 µg/mL (≈ 0.0704 µM)
O=C(O)c1cccc(-n2c(/C=C/c3ccc(C#CCO)cc3)nc3ccccc3c2=O)c1 | Enterococcus faecium | broth dilution | NCTC7171 |  | > 128 µg/mL
CC(C)Oc1c(-n2cc(-c3ccc(NC(=O)C(CC(N)=O)NC(=O)c4ccc(NC(=O)c5ccc(C#N)cc5)cc4)cc3)nn2)ccc(C(=O)Nc2ccc(C(=O)O)cc2)c1O (stereo not drawn) | Citrobacter freundii |  | DSM30039 |  | 0.5 µg/mL (≈ 0.598 µM)
